According to ChEMBL document CHEMBL1130427, “Phenylimidazolidin-2-one derivatives as selective 5-HT3 receptor antagonists and refinement of the pharmacophore model for 5-HT3 receptor binding” (J Med Chem, 1997):
Active and inactive are the calls of the source.

Experiments:
[1] = target: T1, Serotonin 3 (5-HT3) receptor (Rattus norvegicus) (UniProt P35563+Q9JJ16); assay: Inhibition of the Bezold Jarisch reflex evoked by 30 ug/Kg of 5-HT; Weak activity.; assay type: functional
[2] = target: T1, Serotonin 3 (5-HT3) receptor (Rattus norvegicus); assay: Antagonist activity ([…]) for the Bezold Jarisch reflex evoked by 30 ug/Kg of 5-HT in ethylurethane anesthetized rats (i.v.); assay type: functional
[3] = target: T2, Serotonin 3 (5-HT3) receptor (Rattus norvegicus, UniProt P35563+Q9JJ16); assay: In vitro affinity for 5-hydroxytryptamine 3 (5-HT3) receptor by displacement of [3H]BRL-43694 from rat entorhinal cortex
T2 sequence (P35563 whole entry): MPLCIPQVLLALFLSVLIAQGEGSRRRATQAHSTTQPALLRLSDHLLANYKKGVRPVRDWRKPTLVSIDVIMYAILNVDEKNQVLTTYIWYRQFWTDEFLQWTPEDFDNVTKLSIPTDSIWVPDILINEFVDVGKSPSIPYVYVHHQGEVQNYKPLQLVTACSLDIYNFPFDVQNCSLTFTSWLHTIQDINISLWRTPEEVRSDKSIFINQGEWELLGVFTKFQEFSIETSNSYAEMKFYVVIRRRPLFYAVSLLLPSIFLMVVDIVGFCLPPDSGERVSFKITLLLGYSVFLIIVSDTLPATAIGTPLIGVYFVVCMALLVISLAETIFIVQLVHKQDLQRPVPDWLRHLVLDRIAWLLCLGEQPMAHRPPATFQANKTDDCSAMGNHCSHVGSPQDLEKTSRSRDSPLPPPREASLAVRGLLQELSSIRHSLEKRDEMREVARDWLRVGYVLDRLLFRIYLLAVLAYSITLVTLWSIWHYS
T2 sequence (Q9JJ16 whole entry): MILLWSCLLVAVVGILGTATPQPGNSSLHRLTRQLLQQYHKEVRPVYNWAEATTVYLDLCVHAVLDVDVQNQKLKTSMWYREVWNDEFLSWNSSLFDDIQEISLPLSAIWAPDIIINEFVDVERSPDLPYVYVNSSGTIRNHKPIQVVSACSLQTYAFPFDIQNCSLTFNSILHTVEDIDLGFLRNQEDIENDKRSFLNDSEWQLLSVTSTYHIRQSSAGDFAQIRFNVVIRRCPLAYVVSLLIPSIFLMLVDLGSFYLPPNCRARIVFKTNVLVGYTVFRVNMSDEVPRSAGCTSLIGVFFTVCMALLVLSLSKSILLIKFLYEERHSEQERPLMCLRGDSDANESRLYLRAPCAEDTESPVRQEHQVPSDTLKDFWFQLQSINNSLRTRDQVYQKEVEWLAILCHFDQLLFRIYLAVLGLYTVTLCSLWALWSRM
Outline: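 Each displacement curve has 10 concentrations in triplicate; Ki averaged from at least three curves (±SEM) using the Ligand program.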

[4] = target: T1, Serotonin 3 (5-HT3) receptor (Rattus norvegicus); assay: (§1) Inhibition of the Bezold Jarisch reflex evoked by 30 ug/Kg of 5-HT.; assay type: functional
Outline: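 Rats anesthetized with ethylurethane, 1.25 g/kg ip. Bezold–Jarisch reflex evoked by 5-HT 30 μg/kg iv. The rapid, transient fall in heart rate was quantified without and with antagonist.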

[5] = tested on: Rattus norvegicus; assay: Antagonist activity (100 ug/kg) for the Bezold Jarisch reflex evoked by 30(ug/Kg) of 5-HT receptor in ethylurethane anesthetized rats i.v.; assay type: functional
[6] = target: T3, 5-hydroxytryptamine receptor 3A (Rattus norvegicus) (UniProt P35563); assay: Antagonist activity (100 ug/kg) for the Bezold Jarisch reflex evoked by 30 (ug/Kg) of 5-hydroxytryptamine 3 receptor in ethylurethane anesthetized rats i.v.; assay type: functional
T3 sequence (whole entry): T2 sequence (P35563 whole entry)

[7] = target: T1, Serotonin 3 (5-HT3) receptor (Rattus norvegicus); assay: as §1; assay type: functional; remark: listed apart in the source

inhibition [2]	ID50 [4]	SMILES	ID50 [1]	Ki [3]	Inhibition [5]	inhibition [6]	ID50 [7]
	0.00225 mg/kg	Cc1nccn1CC1CCc2c(c3ccccc3n2C)C1=O (centres undefined)					
87%	0.00526 mg/kg	Cc1[nH]cnc1CN1CCN(c2cccc(Cl)c2)C1=O		0.5 nM			
89%	0.0065 mg/kg	Cc1[nH]cnc1CN1CCN(c2cccc(Br)c2)C1=O		0.62 nM			
77%	0.0285 mg/kg	Cc1c(CN2CCN(c3ccccc3)C2=O)ncn1C		8.5 nM			
38%		CC[n+]1c[nH]c(C)c1CN1CCN(c2ccccc2)C1=O	Partially active	67 nM			
88%	0.0286 mg/kg	CSc1cccc(N2CCN(Cc3nc[nH]c3C)C2=O)c1		1.6 nM			
86%	0.0034 mg/kg	Cc1cc(C)cc(N2CCN(Cc3nc[nH]c3C)C2=O)c1		0.42 nM			
86%	0.0031 mg/kg	Cc1cccc(N2CCN(Cc3nc[nH]c3C)C2=O)c1		0.93 nM			
		Cc1nc[nH]c1CN1CCN(c2cccc([N+](=O)[O-])c2)C1=O		6.6 nM			
29%		Cc1[nH]cnc1CN1CCN(c2ccc(Cl)cc2)C1=O	Partially active	19 nM			
84%	0.0176 mg/kg	Cc1[nH]cnc1CN1CCN(c2cccc(F)c2)C1=O		3.7 nM			
21%		CCn1cnc(CN2CCN(c3ccccc3)C2=O)c1C	Partially active	85 nM			
95%	0.054 mg/kg	Cc1[nH]cnc1CN1CCN(c2cccc([N+](=O)[O-])c2)C1=O					
93%	0.0022 mg/kg	Cc1[nH]cnc1CN1CCN(c2cc(Cl)cc(Cl)c2)C1=O		0.038 nM			
	0.001 mg/kg	CN1[C@@H]2CC[C@H]1C[C@@H](OC(=O)c1c[nH]c3ccccc13)C2					
5%		Cc1[nH]cnc1CN1CCN(c2ccccc2Cl)C1=O	Partially active	290 nM			
45%		Cc1[nH]c[n+](C)c1CN1CCN(c2ccccc2)C1=O	Partially active	55 nM			
88%	0.0322 mg/kg	Cc1[nH]cnc1CN1CCN(c2cccc(C#N)c2)C1=O		2.7 nM			
		COc1cccc(N2CCN(C3CN4CCC3CC4)C2=O)c1 (centres undefined)	Partially active	6 nM	37%		
56%		O=C1N(Cc2c[nH]cn2)CCN1c1ccccc1	Partially active	4 nM			
		CN1C2CCC1CC(N1CCN(c3cccc(Cl)c3)C1=O)C2 (stereo in doubt; 33) [listing 1 of 2 here]		25 nM			
		CN1C2CCCC1CC(N1CCN(c3cccc(Cl)c3)C1=O)C2 (stereo in doubt; 37) [listing 2 of 2 here]		250 nM			
		CN1C2CCC1CC(N1CCN(c3cccc(Cl)c3)C1=O)C2 (stereo in doubt; 34) [listing 2 of 2 here]		> 10000 nM			
		O=C1N(c2ccc(Cl)cc2)CCN1C1CN2CCC1CC2 (centres undefined)	Partially active	210 nM		8%	
95%	0.0039 mg/kg	Cc1[nH]cnc1CN1CCN(c2ccccc2)C1=O		3.4 nM			
		CN1C2CCCC1CC(N1CCN(c3cccc(Cl)c3)C1=O)C2 (stereo in doubt; 38) [listing 1 of 2 here]		360 nM			
95%	0.00088 mg/kg	CN1C2CCCC1CC(NC(=O)c1nn(C)c3ccccc13)C2 (centres undefined)					
39%		Cc1[nH]cnc1CN1CCN(c2cccc(C(F)(F)F)c2)C1=O	Partially active	9.7 nM			
		O=C1N(c2cccc(Cl)c2)CCN1C1CN2CCC1CC2 (centres undefined)		2 nM	60%		0.0799 mg/kg
92%	0.0154 mg/kg	COc1cccc(N2CCN(Cc3nc[nH]c3C)C2=O)c1		3.6 nM			

SMILES	inhibition [2]	ID50 [4]	ID50 [1]	Ki [3]	Inhibition [5]	inhibition [6]	ID50 [7]
COc1ccc(Cl)cc1N1CCN(C2CN3CCC2CC3)C1=O (centres undefined)	11%		Partially active	40 nM			
CN1C2CCC1CC(N1CCN(c3cccc(Cl)c3)C1=O)C2 (stereo in doubt; 34) [listing 1 of 2 here]	0%		Partially active				
O=C1N(c2ccccc2)CCN1C1CN2CCC1CC2 (centres undefined)	71%	0.0671 mg/kg		8 nM			
CN1C2CCC1CC(NC(=O)N1CC(C)(C)c3ccccc31)C2 (centres undefined)	90.5%	0.00089 mg/kg		0.26 nM			
CN1C2CCCC1CC(N1CCN(c3cccc(Cl)c3)C1=O)C2 (stereo in doubt; 37) [listing 1 of 2 here]	15%		Partially active				
N#Cc1cccc(N2CCN(C3CN4CCC3CC4)C2=O)c1 (centres undefined)	43%		Partially active	30 nM			
CN1C2CCC1CC(N1CCN(c3ccccc3)C1=O)C2 (centres undefined)	56%		Partially active	12 nM			
COc1ccc(Cl)cc1N1CCN(C2CC3CCCC(C2)N3C)C1=O (centres undefined)	5%		Partially active	> 10000 nM			
CSc1cccc(N2CCN(C3CN4CCC3CC4)C2=O)c1 (centres undefined)	28%		Partially active	6 nM			
O=C1N(c2cccc(C(F)(F)F)c2)CCN1C1CN2CCC1CC2 (centres undefined)	14%		Partially active	98 nM			
COc1ccc(Cl)cc1N1CCN(C2CC3CCC(C2)N3C)C1=O (centres undefined)	22%		Partially active	400 nM			
CN1C2CCCC1CC(N1CCN(c3ccccc3)C1=O)C2 (centres undefined)	22%		Partially active	190 nM			
O=C1N(c2cc(Cl)cc(Cl)c2)CCN1C1CN2CCC1CC2 (centres undefined)	76%	0.0206 mg/kg		1 nM			
O=C1N(c2cccc(Br)c2)CCN1C1CN2CCC1CC2 (centres undefined)	77.7%		Partially active	3 nM			
O=C1N(c2cccc([N+](=O)[O-])c2)CCN1C1CN2CCC1CC2 (centres undefined)	5%		Partially active	10 nM			
CN1C2CCCC1CC(N1CCN(c3cccc(Cl)c3)C1=O)C2 (stereo in doubt; 38) [listing 2 of 2 here]	21%		Partially active				
Cc1cccc(N2CCN(C3CN4CCC3CC4)C2=O)c1 (centres undefined)	75%			4 nM			0.0376 mg/kg
CN1C2CCC1CC(N1CCN(c3cccc(Cl)c3)C1=O)C2 (stereo in doubt; 33) [listing 2 of 2 here]	27%		Partially active				
